Experimental data taken from the EternaBench riboswitch data.

Tested on: MS2 coat protein
Assay: apparent Kd, MS2 coat protein; higher = weaker binding; RNA-MaP array; FMN 200 µM where present
Outline: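 Green signal was scaled to red-channel RNA signal and control-cluster median Fmax, and the apparent Kd was taken as the median of filtered per-cluster binding-curve fits. The binding series used SNAP-549-labelled MS2 coat protein from 0.7 or 1.5 nM, doubling to 3 µM, on designs transcribed by stalled E. coli RNA polymerase on Illumina sequencing-chip clusters. Each series ran without and then with constant ligand in 100 mM Tris-HCl pH 7.5, 80 mM KCl, 4 mM MgCl2, BSA, DTT, yeast tRNA and Tween-20.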

[1] = designed as: OFF switch for flavin mononucleotide, no ligand
[2] = ligand present: flavin mononucleotide, designed as: OFF switch for flavin mononucleotide
[3] = designed as: ON switch for flavin mononucleotide, no ligand
[4] = ligand present: flavin mononucleotide, designed as: ON switch for flavin mononucleotide

Row | Sequence | apparent Kd [1] [nM] | apparent Kd [2] [nM] | apparent Kd [3] [nM] | apparent Kd [4] [nM]
1 | AUGAGUAAAGCAGGAUAUCUAUUGUCUCUGAAACAUGAGGAUCACCCAUGUAGAGAAGGGCUAAGUCUUACUCUUCGGAGUUGA | 9.98 | 10.3 | – | –
2 | AAUUCGUUCUAGAAGGUGCAUUUGUUAAACGUGCAAGGAUAUAGACAUGAGGAUCACCCAUGUCUAUGAGACAUCGGCCUCCUG | 5.33 | 8.23 | – | –
3 | UUUGUACAUGAGGAUCACCCAUGUUAGGAUAUCUCGCCGUCGGCUUGCCGACGGUAUUAGAGAAGGGACAAGGG | 136 | 108 | – | –
4 | AACAUGUGAGGAUAUGAGAACAGCCGGGAGGGCUGUGUAAAUUAGAAGGCACAUGAGGAUCACCCAUGUGACCU | 18.2 | 27.8 | – | –
5 | GUAGCAUACGGAGGAUAUUCAUAUAAUAAAUAAACAUGAGGAUCACCCAUGUGGCGAAAGCCUUGGGAGAAGGCCGAAUGCUAC | – | – | 805 | 39.8
6 | GGUGCACGCACAGGAUAUCCGGCGAAGCUCGUCGGAGAAGGGUGACAUGAGGAUCACCCAUGUACGUGCAACCCAGUUUGAGAG | – | – | 85.2 | 31.4
7 | CUGGGAUAGUGGGAUAGGGUUGCCAGAAGGGUCUACAUGAGGAUCACCCAUGUGGGUCCGAGUGGACAGGAUAUGGCGUCCGUA | 12.6 | 45.3 | – | –
8 | AUUUUACAUGAGGAUCACCCAUGUUUUGGUGGAUCAGGAUAUAGAUCGGAUGAGUUCUGGCUAGAAGGGAUAUAUA | – | – | 93.6 | 86.5
9 | AUUUACAAGUAAGGAUAUCGGGUAUAGUUAACUCGAGAAGGUACAUGAGGAUCACCCAUGUAGUAGAUACAUAGAACUGUUUUG | 13.6 | 12.7 | – | –
10 | ACAAGAUCAGGAUAUACAUGAGGAUCACCCAUGUUUAUCAAAAAAAGGCUUUCAUCAUGUAGAAGGGAUCUUGU | 99 | 126 | – | –
11 | AAACACGGACAUGAGGAUCACCCAUGUGGCGAAAGCCUUGGGAGAAGGCAGUAUGCAAAGCAUUCUGAGGAUAUUCAUACCGUG | – | – | 926 | 68.9
12 | AUACUAAAUGAAGGAUAUCUAAGCAUAAACCUGAGAGAAGGUCAUUUUUACAUGAGGAUCACCCAUGUUGUGGUUAAUGGGUUA | 216 | 317 | – | –
13 | GUGUAGUCAGGAUAUACAGAGGAAGAUAAUACAAUAUAAGUACAUGAGGAUCACCCAUGUAGAAGGGACAGUGU | 30.8 | 32.4 | – | –
14 | UAUAUGUCAGGAUAUUAAUUAAGAUGGAAUUUAGUCUUAGUUGAGAAGGGACAUGAGGAUCACCCAUGUUCCUC | 19.7 | 159 | – | –
15 | CGGUUUCACAUUUUAGUGAUUUAUACAGAAGGCCAUACACAUGAGGAUCACCCAUGUCAGGAAUUGGAGGAUAUGUUAUUGACG | – | – | 6.1 | 4.4
16 | AAUCAUUAUCGUUAUUUAUAUUAUUCAGAAGGACAAUUAAUAGCACAUGAGGAUCACCCAUGUUUGUAGGAUAUGAUGUUAUAC | – | – | 15.2 | 7.95
17 | GUAGUUGUGUGGUUGAGGAUAGGGCAGGAUAUACAUGAGGAUCACCCAUGUGAAGCGGGAAGGAGGUAGAAGGGCCAACGUCAU | 13.7 | 10.9 | – | –
18 | CCGCAAAAGCAGGAUAUCGUAUCGGAUACGAUACGAGAAGGGUUUACAUGAGGAUCACCCAUGUUCCUUAGCGG | 31.5 | 36 | – | –
19 | UUAUGUUUUGUAGGAUAUCAUUAGAUUUGUAUUUUAAUUGUAAUUUAGAUAUGAGAAGGACAUUUACAUGAGGAUCACCCAUGU | 14.7 | 10.7 | – | –
20 | GACAAGGGAGGAUAUGCACAAGGGAUAUCUGACAUGCCGUUACAUGAGGAUCACCCAUGUAGAAGGCCCGAAUA | 13.7 | 35.3 | – | –
